Source: ChEMBL document CHEMBL1649446, “Comparative antipneumococcal activities of sulopenem and other drugs” (2009)
≈ marks a conversion by molar mass, not a printed value.

Columns and labels:
Format in all cases: functional
[1] = system: Streptococcus pneumoniae; assay: Antimicrobial activity against Streptococcus pneumoniae isolate 1424 by agar dilution method
Outline: (§1)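 Agar dilution MIC on Mueller-Hinton agar with 5% sheep blood, inocula 10^4 CFU/spot; amoxicillin-clavulanate combined 1:2; S. pneumoniae ATCC 49619 quality control each run.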

[2] = system: Streptococcus pneumoniae; assay: Antimicrobial activity against Streptococcus pneumoniae isolate 3587 by agar dilution method
[3] = system: Streptococcus pneumoniae; assay: Antimicrobial activity against penicillin-resistant Streptococcus pneumoniae by agar dilution method; outline: as §1
[4] = system: Streptococcus pneumoniae; assay: Antimicrobial activity against Streptococcus pneumoniae isolate 3412 by agar dilution method; outline: as §1
[5] = system: Streptococcus pneumoniae; assay: Antimicrobial activity against Streptococcus pneumoniae 10 by time-kill analysis
Outline: (§2)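 Time-kill in cation-adjusted Mueller-Hinton broth with 5% lysed horse blood; inocula 5 × 105 to 5 × 10^6 CFU/ml; drugs at MIC, 2× and 4× MIC; 35°C shaking water bath; viable counts at 0, 3, 6, 12, 24 h. Bactericidal = ≥3 log10 CFU/ml (99.9%) drop from original inoculum; 90%/99%/99.9% killing scored per strain.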

[6] = system: Streptococcus pneumoniae; assay: Antimicrobial activity against Streptococcus pneumoniae isolate 2617 by agar dilution method; outline: as §1
[7] = system: Streptococcus pneumoniae; assay: Antimicrobial activity against Streptococcus pneumoniae isolate 2880 by agar dilution method; outline: as §1
[8] = system: Streptococcus pneumoniae; assay: Antimicrobial activity against penicillin-intermediate Streptococcus pneumoniae by agar dilution method
[9] = system: Streptococcus pneumoniae; assay: Antimicrobial activity against Streptococcus pneumoniae isolate 4755 by agar dilution method; outline: as §1
[10] = system: Streptococcus pneumoniae; assay: Antimicrobial activity against Streptococcus pneumoniae isolate 1147 by agar dilution method; outline: as §1
[11] = system: Streptococcus pneumoniae; assay: Antimicrobial activity against Streptococcus pneumoniae 5 by time-kill analysis
Outline: as §2, with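 “12 and” for “12,”, “if” for “=”, “reduction” for “drop”, “90% and 99%” for “90%/99%/99.9%”, “also scored.” for “scored per strain.”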

[12] = system: Streptococcus pneumoniae; assay: Antimicrobial activity against Streptococcus pneumoniae isolate 3681 by agar dilution method; outline: as §1
[13] = system: Streptococcus pneumoniae; assay: Antimicrobial activity against Streptococcus pneumoniae 4 by time-kill analysis; outline: as §2
[14] = system: Streptococcus pneumoniae; assay: Antimicrobial activity against Streptococcus pneumoniae isolate 2688 by agar dilution method; outline: as §1
[15] = system: Streptococcus pneumoniae; assay: Antimicrobial activity against Streptococcus pneumoniae isolate 3374 by agar dilution method; outline: as §1
[16] = system: Streptococcus pneumoniae; assay: Antimicrobial activity against Streptococcus pneumoniae isolate 3455 by agar dilution method
[17] = system: Streptococcus pneumoniae; assay: Antimicrobial activity against Streptococcus pneumoniae isolate 3791 by agar dilution method; outline: as §1
[18] = system: Streptococcus pneumoniae; assay: Antimicrobial activity against Streptococcus pneumoniae 19A by agar dilution method; outline: as §1
[19] = system: Streptococcus pneumoniae; assay: Antimicrobial activity against Streptococcus pneumoniae isolate 2874 by agar dilution method; outline: as §1
[20] = system: Streptococcus pneumoniae; assay: Antimicrobial activity against Streptococcus pneumoniae 3 by time-kill analysis; outline: as §2
[21] = system: Streptococcus pneumoniae; assay: Antimicrobial activity against Streptococcus pneumoniae 1 by time-kill analysis
Outline: as §2, with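 “12 and” for “12,”, “if” for “=”, “reduction” for “drop”, “90% and 99%” for “90%/99%/99.9%”, “also scored.” for “scored per strain.”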

[22] = system: Streptococcus pneumoniae; assay: Antimicrobial activity against Streptococcus pneumoniae 11 by time-kill analysis; outline: as §2
[23] = system: Streptococcus pneumoniae; assay: Antimicrobial activity against Streptococcus pneumoniae 7 by time-kill analysis; outline: as §2
[24] = system: Streptococcus pneumoniae; assay: Antimicrobial activity against Streptococcus pneumoniae 9 by time-kill analysis
Outline: as §2, with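 “12 and” for “12,”, “if” for “=”, “reduction” for “drop”, “90% and 99%” for “90%/99%/99.9%”, “also scored.” for “scored per strain.”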

[25] = system: Streptococcus pneumoniae; assay: Antimicrobial activity against Streptococcus pneumoniae 2 by time-kill analysis; outline: as §2
[26] = system: Streptococcus pneumoniae; assay: Antimicrobial activity against Streptococcus pneumoniae isolate 1146 by agar dilution method; outline: as §1
[27] = system: Streptococcus pneumoniae; assay: Antimicrobial activity against Streptococcus pneumoniae isolate 3260 by agar dilution method
[28] = system: Streptococcus pneumoniae; assay: Antimicrobial activity against Streptococcus pneumoniae isolate 3481 by agar dilution method; outline: as §1
[29] = system: Streptococcus pneumoniae; assay: Antimicrobial activity against Streptococcus pneumoniae isolate 1384 by agar dilution method; outline: as §1
[30] = system: Streptococcus pneumoniae; assay: Antimicrobial activity against Streptococcus pneumoniae isolate 2686 by agar dilution method; outline: as §1
[31] = system: Streptococcus pneumoniae; assay: Antimicrobial activity against Streptococcus pneumoniae isolate 37 by agar dilution method; outline: as §1
[32] = system: Streptococcus pneumoniae; assay: Antimicrobial activity against Streptococcus pneumoniae isolate 3263 by agar dilution method
[33] = system: Streptococcus pneumoniae; assay: Antimicrobial activity against Streptococcus pneumoniae isolate 33 by agar dilution method; outline: as §1
[34] = system: Streptococcus pneumoniae; assay: Antimicrobial activity against Streptococcus pneumoniae isolate 24 by agar dilution method
[35] = system: Streptococcus pneumoniae; assay: Antimicrobial activity against Streptococcus pneumoniae isolate 3282 by agar dilution method
[36] = system: Streptococcus pneumoniae; assay: Antimicrobial activity against Streptococcus pneumoniae 6 by time-kill analysis; outline: as §2
[37] = system: Streptococcus pneumoniae; assay: Antimicrobial activity against Streptococcus pneumoniae 8 by time-kill analysis; outline: as §2
[38] = system: Streptococcus pneumoniae; assay: Antimicrobial activity against Streptococcus pneumoniae isolate 4747 by agar dilution method; outline: as §1
[39] = system: Streptococcus pneumoniae; assay: Antimicrobial activity against Streptococcus pneumoniae 12 by time-kill analysis; outline: as §2
[40] = system: Streptococcus pneumoniae; assay: Antimicrobial activity against Streptococcus pneumoniae isolate 1564 by agar dilution method
[41] = system: Streptococcus pneumoniae; assay: Antimicrobial activity against Streptococcus pneumoniae isolate 3275 by agar dilution method; outline: as §1
[42] = system: Streptococcus pneumoniae; assay: Antimicrobial activity against Streptococcus pneumoniae isolate 3458 by agar dilution method
[43] = system: Streptococcus pneumoniae; assay: Antimicrobial activity against Streptococcus pneumoniae isolate 3346 by agar dilution method
[44] = system: Streptococcus pneumoniae; assay: Antimicrobial activity against Streptococcus pneumoniae isolate 1397 by agar dilution method; outline: as §1
[45] = system: Streptococcus pneumoniae; assay: Antimicrobial activity against penicillin-susceptible Streptococcus pneumoniae by agar dilution method
[46] = system: Streptococcus pneumoniae; assay: Antimicrobial activity against Streptococcus pneumoniae isolate 1394 by agar dilution method
[47] = system: Streptococcus pneumoniae; assay: Antimicrobial activity against Streptococcus pneumoniae isolate 1055 by agar dilution method

C[C@@H](O)[C@H]1C(=O)N2C(C(=O)O)=C(S[C@@H]3CN[C@H](C(=O)N(C)C)C3)[C@H](C)[C@H]12 [MEROPENEM]
MIC [1]: 0.5 µg/mL (≈ 1.3 µM)
MIC [2]: 0.5 µg/mL (≈ 1.3 µM)
MIC50 [3]: 0.5 µg/mL (≈ 1.3 µM)
MIC90 [3]: 0.5 µg/mL (≈ 1.3 µM)
MIC [4]: 0.25 µg/mL (≈ 0.652 µM)
MIC [5]: 0.06 µg/mL (≈ 0.156 µM)
MIC [6]: 0.25 µg/mL (≈ 0.652 µM)
MIC [7]: 0.5 µg/mL (≈ 1.3 µM)
MIC50 [8]: 0.06 µg/mL (≈ 0.156 µM)
MIC90 [8]: 0.25 µg/mL (≈ 0.652 µM)
MIC [9]: 0.25 µg/mL (≈ 0.652 µM)
MIC [10]: 2 µg/mL (≈ 5.22 µM)
MIC [11]: 2 µg/mL (≈ 5.22 µM)
MIC [12]: 0.25 µg/mL (≈ 0.652 µM)
MIC [13]: 0.5 µg/mL (≈ 1.3 µM)
MIC [14]: 0.5 µg/mL (≈ 1.3 µM)
MIC [15]: 0.25 µg/mL (≈ 0.652 µM)
MIC [16]: 1 µg/mL (≈ 2.61 µM)
MIC [17]: 0.25 µg/mL (≈ 0.652 µM)
MIC50 [18]: 1 µg/mL (≈ 2.61 µM)
MIC90 [18]: 1 µg/mL (≈ 2.61 µM)
MIC [19]: 1 µg/mL (≈ 2.61 µM)
MIC [20]: 0.25 µg/mL (≈ 0.652 µM)
MIC [21]: 0.016 µg/mL (≈ 0.0417 µM)
MIC [22]: 1 µg/mL (≈ 2.61 µM)
MIC [23]: 1 µg/mL (≈ 2.61 µM)
MIC [24]: 0.12 µg/mL (≈ 0.313 µM)
MIC [25]: 0.008 µg/mL (≈ 0.0209 µM)
MIC [26]: 1 µg/mL (≈ 2.61 µM)
MIC [27]: 0.25 µg/mL (≈ 0.652 µM)
MIC [28]: 0.25 µg/mL (≈ 0.652 µM)
MIC [29]: 0.25 µg/mL (≈ 0.652 µM)
MIC [30]: 0.5 µg/mL (≈ 1.3 µM)
MIC [31]: 1 µg/mL (≈ 2.61 µM)
MIC [32]: 0.25 µg/mL (≈ 0.652 µM)
MIC [33]: 1 µg/mL (≈ 2.61 µM)
MIC [34]: 0.5 µg/mL (≈ 1.3 µM)
MIC [35]: 0.25 µg/mL (≈ 0.652 µM)
MIC [36]: 0.12 µg/mL (≈ 0.313 µM)
MIC [37]: 1 µg/mL (≈ 2.61 µM)
MIC [38]: 0.25 µg/mL (≈ 0.652 µM)
MIC [39]: 0.5 µg/mL (≈ 1.3 µM)
MIC [40]: 0.125 µg/mL (≈ 0.326 µM)
MIC [41]: 0.125 µg/mL (≈ 0.326 µM)
MIC [42]: 1 µg/mL (≈ 2.61 µM)
MIC [43]: 0.25 µg/mL (≈ 0.652 µM)
MIC [44]: 0.5 µg/mL (≈ 1.3 µM)
MIC50 [45]: 0.016 µg/mL (≈ 0.0417 µM)
MIC90 [45]: 0.016 µg/mL (≈ 0.0417 µM)
MIC [46]: 0.5 µg/mL (≈ 1.3 µM)
MIC [47]: 0.5 µg/mL (≈ 1.3 µM)
